Results from ChEMBL document CHEMBL1148329, “Synthesis and structure-activity studies on N-[5-(1H-imidazol-4-yl)-5,6,7,8-tetrahydro-1-naphthalenyl]methanesulfonamide, an imidazole-containing alpha(1A)-adrenoceptor agonist” (J Med Chem, 2004).

Assays:
[1] = molecular target: T1, Alpha-2A adrenergic receptor (Homo sapiens, UniProt P08913); assay: In vitro binding affinity towards alpha-2A adrenergic receptor of human clone in radioligand binding assay
T1 sequence (P08913 whole entry): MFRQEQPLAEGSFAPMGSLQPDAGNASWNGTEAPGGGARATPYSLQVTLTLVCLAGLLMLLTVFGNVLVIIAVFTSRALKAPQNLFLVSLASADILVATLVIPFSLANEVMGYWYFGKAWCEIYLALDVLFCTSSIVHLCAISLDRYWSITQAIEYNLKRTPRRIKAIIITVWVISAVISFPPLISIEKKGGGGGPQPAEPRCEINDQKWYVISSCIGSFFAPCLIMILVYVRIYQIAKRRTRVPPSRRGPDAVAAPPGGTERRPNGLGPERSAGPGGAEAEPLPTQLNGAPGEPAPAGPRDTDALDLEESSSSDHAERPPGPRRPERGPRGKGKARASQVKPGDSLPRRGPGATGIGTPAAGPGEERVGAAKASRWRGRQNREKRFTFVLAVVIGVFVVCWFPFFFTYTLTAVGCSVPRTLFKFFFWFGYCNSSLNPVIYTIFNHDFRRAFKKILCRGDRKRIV

[2] = molecular target: T2, Alpha-1A adrenergic receptor (Oryctolagus cuniculus) (UniProt O02824); assay: Efficacy relative to phenylephrine (PE) to constrict tissue containing the alpha-1A adrenergic receptor in rabbit urethra; format: functional, tissue-based
T2 sequence (whole entry): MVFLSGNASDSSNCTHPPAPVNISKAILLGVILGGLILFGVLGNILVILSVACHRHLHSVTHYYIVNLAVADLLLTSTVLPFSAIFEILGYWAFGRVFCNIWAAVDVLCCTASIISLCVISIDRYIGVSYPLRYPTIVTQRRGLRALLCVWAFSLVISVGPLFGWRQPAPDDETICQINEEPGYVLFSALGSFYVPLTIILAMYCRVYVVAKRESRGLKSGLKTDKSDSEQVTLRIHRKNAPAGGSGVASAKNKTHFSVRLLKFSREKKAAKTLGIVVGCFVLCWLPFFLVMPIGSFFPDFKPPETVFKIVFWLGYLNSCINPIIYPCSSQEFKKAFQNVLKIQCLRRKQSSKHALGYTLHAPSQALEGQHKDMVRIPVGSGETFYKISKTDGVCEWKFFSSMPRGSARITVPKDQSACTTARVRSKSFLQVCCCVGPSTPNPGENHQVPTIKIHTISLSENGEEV
Summary of the method: (§1)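 α1-agonist dose–response curves in isolated tissue: rabbit urethra (α1A), rat spleen (α1B), rat aorta (α1D). Agonist potency and efficacy read from the concentration–response curves.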

[3] = molecular target: T2, Alpha-1A adrenergic receptor (Oryctolagus cuniculus); assay: Functional agonism of the compounds to constrict tissue containing the alpha-1A adrenergic receptor in rabbit urethra; format: tissue-based; summary of the method: as §1
[4] = molecular target: T3, Alpha-1B adrenergic receptor (Rattus norvegicus) (UniProt P15823); assay: Efficacy relative to phenylephrine (PE) constriction of rat spleen containing alpha-1B adrenergic receptor; format: functional, tissue-based; summary of the method: as §1
T3 sequence (whole entry): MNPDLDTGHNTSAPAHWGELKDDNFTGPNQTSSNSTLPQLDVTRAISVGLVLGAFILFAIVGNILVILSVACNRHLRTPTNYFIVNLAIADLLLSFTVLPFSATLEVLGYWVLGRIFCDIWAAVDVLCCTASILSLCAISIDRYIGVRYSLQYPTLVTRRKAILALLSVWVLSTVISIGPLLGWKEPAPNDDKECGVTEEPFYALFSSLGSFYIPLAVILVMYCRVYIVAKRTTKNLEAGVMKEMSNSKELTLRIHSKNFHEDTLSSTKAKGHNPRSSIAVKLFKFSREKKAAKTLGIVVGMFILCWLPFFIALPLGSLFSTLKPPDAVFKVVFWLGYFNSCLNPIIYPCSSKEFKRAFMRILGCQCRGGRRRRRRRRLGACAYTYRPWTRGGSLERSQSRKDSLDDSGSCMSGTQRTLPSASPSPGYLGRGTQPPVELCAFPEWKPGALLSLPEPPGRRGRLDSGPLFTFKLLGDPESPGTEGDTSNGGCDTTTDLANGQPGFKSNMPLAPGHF

[5] = molecular target: T4, Alpha-1B adrenergic receptor (Mesocricetus auratus, UniProt P18841); assay: In vitro binding affinity towards alpha-1B adrenergic receptor of hamster clone in radioligand binding assay; format: single protein
T4 sequence (P18841 whole entry): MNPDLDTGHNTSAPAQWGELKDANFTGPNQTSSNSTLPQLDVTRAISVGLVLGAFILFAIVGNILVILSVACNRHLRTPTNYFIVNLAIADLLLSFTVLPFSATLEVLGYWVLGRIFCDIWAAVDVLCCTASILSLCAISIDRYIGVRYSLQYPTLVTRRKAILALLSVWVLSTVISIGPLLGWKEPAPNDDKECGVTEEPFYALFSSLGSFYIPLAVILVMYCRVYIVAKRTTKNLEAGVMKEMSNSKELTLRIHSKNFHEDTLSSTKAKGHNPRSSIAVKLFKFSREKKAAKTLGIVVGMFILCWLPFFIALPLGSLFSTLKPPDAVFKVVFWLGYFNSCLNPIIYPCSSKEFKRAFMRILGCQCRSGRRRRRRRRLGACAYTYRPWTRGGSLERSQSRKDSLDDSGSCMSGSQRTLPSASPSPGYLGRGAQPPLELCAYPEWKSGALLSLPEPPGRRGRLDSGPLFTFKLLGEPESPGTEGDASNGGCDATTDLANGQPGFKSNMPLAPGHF
Summary of the method: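 Radioligand binding at α1 subtypes: α1A from rat submaxillary gland, α1B hamster clone, α1D rat clone. Run essentially per an earlier method.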

Canis familiaris [6] = assay: Uroselectivity was determined by measuring effective dose required for 20 mmHg increase of mean arterial pressure (MAP) in vivo in dog; format: functional, Canis lupus familiaris, Artery
Summary of the method: (§2)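 Dog model recording intraurethral pressure (IUP) and mean arterial pressure (MAP) simultaneously. Increasing iv doses given, maximal effect of each dose taken. Doses giving a 5 mmHg rise in IUP (ED Δ5) or 20 mmHg rise in MAP (ED Δ20) were calculated, in nmol/kg ± SEM, n ≥ 4 (2 or 3 where footnoted).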

Canis familiaris [7] = assay: Uroselectivity was determined by measuring effective dose required for 5 mmHg increase of intraurethral pressure (IUP) in vivo in dog; format: functional, Canis lupus familiaris; summary of the method: as §2
Rattus norvegicus = species on record: Rattus norvegicus; assay: Relative affinities for alpha2B and alpha1A receptors
[8] = Relative affinities for alpha-2a and alpha-1A receptors
Canis familiaris [9] = species on record: Canis familiaris; assay: Ratio of MAP ED delta20 to that of IUP ED delta5
[10] = Selectivity is ratio of efficacy of alpha-1B to that of alpha1A adrenoceptor; format: functional
[11] = Selectivity is ratio of efficacy of Alpha-1D to that of alpha-1A adrenoceptor; format: functional

SMILES	Ki [1]	Efficacy [2]	pD2 [3]	Efficacy [4]	Ki [5]	ED delta20 (Canis familiaris [6])	ED delta5 (Canis familiaris [7])	Selectivity (Rattus norvegicus)	Selectivity [8]	Ratio (Canis familiaris [9])	Selectivity [10]	Selectivity [11]
O=C(Nc1cccc2c1CCCC2c1c[nH]cn1)C(F)(F)F (stereo not given)	309 nM	118%	6.28	19%	> 10000 nM	216 nM/kg	188 nM/kg	4	2	1.1	–	–
O=S(=O)(CC(F)(F)F)Nc1cccc2c1CCCC2c1c[nH]cn1 (single isomer, unassigned; (+))	955 nM	52%	5.73	–	> 10000 nM	450 nM/kg	156 nM/kg	> 80	8	3	–	–
CN(c1cccc2c1CCCC2c1c[nH]cn1)S(C)(=O)=O (stereo not given)	85.1 nM	79%	6.16	–	> 10000 nM	225.3 nM/kg	–	4	0.4	2.5	–	–
COc1ccc(OC)c(C(O)CN)c1 (stereo not given) [DESGLYMIDODRINE]	1450 nM	133%	5.15	68%	–	250 nM/kg	205 nM/kg	0.9	0.7	1.3	12	1
CC(N)C(O)c1ccccc1 (stereo not given) [PHENYLPROPANOLAMINE]	275 nM	68%	3.63	34%	9550 nM	330 nM/kg	1100 nM/kg	0.03	0.03	0.4	1	0.2
